Reference: ChEMBL document CHEMBL3286385, “Novel 1-[4-(Aminosulfonyl)phenyl]-1H-1,2,4-triazole derivatives with remarkable selective COX-2 inhibition: design, synthesis, molecular docking, anti-inflammatory and ulcerogenicity studies” (Eur J Med Chem, 2014)

How the values were obtained:
Rattus norvegicus [1] = experiment: Antiinflammatory activity against albino rat assessed as inhibition of carrageenan-induced paw edema at 0.28 mmol/kg, po administered 30 mins prior to carrageenan challenge measured after 3 hrs relative to celecoxib; assay type: functional; parameters: scale not given: the % may be the effect or the level left
[2] = Selectivity index, ratio of IC50 for ovine COX1 to IC50 for human recombinant COX2
Method in brief: (§1)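 Ovine COX-1 or human recombinant COX-2 was preincubated 20 min at room temperature with a range of compound concentrations in 100 mM Tris-HCl pH 8.0, heme and ADHP. Arachidonic acid was then added for 2 min at room temperature, and resorufin fluorescence was read. IC50 came from the dose-response curve (triplicate determinations). Selectivity index = COX-1 IC50/COX-2 IC50.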

Rattus norvegicus [3] = experiment: Antiinflammatory activity against albino rat assessed as inhibition of carrageenan-induced paw edema at 0.28 mmol/kg, po administered 30 mins prior to carrageenan challenge measured after 3 hrs relative to control; assay type: functional
Method in brief: (§2)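 Adult male albino rats (120–140 g), in groups of four, were fasted 24 h with water allowed. Compounds were given orally as a suspension in 0.5% w/v CMC in water, and controls received CMC alone. After 30 min, 0.1 mL of 1% carrageenan in saline was injected subplantar into the right hind paw and saline into the left. Paw thickness was measured by caliper. % inhibition = [(VR−VL)control − (VR−VL)treated]/(VR−VL)control; one-way ANOVA.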

Rattus norvegicus [4] = experiment: Antiinflammatory activity against albino rat assessed as inhibition of carrageenan-induced paw edema at 0.28 mmol/kg, po administered 30 mins prior to carrageenan challenge measured after 2 hrs relative to control; assay type: functional; method in brief: as §2
[5] = biological target: T1, Prostaglandin G/H synthase 2 (Homo sapiens, UniProt P35354); experiment: Inhibition of human recombinant COX2 using ADHP as substrate after 20 mins by fluorescence assay; method in brief: as §1
T1 sequence (P35354 whole entry): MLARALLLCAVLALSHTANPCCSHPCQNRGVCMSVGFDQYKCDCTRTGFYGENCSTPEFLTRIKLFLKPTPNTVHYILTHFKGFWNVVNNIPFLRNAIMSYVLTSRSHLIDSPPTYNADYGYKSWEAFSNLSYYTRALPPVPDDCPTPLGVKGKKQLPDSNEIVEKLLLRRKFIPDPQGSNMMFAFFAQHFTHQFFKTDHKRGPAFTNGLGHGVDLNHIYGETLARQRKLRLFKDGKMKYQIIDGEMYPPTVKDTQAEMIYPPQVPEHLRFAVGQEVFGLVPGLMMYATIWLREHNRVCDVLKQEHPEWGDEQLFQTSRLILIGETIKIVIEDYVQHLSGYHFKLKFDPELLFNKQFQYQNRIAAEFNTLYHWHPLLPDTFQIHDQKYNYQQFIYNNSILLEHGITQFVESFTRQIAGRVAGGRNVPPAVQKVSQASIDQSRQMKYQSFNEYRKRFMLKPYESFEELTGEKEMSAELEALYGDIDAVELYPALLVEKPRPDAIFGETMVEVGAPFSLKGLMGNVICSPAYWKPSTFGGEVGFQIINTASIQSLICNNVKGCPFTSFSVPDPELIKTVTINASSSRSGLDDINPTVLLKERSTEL

Rattus norvegicus [6] = experiment: Gastric toxicity in rat assessed as ulcer index at 0.28 mmol/kg, po; assay type: organism-based; conditions: in vivo
Rattus norvegicus [7] = experiment: Antiinflammatory activity against albino rat assessed as inhibition of carrageenan-induced paw edema at 0.28 mmol/kg, po administered 30 mins prior to carrageenan challenge measured after 4 hrs relative to control; assay type: functional; method in brief: as §2
Rattus norvegicus [8] = experiment: Antiinflammatory activity against albino rat assessed as inhibition of carrageenan-induced paw edema at 0.28 mmol/kg, po administered 30 mins prior to carrageenan challenge measured after 5 hrs relative to control; assay type: functional; method in brief: as §2
[9] = biological target: T2, Prostaglandin G/H synthase 1 (Ovis aries, UniProt P05979); experiment: Inhibition of ovine COX1 using ADHP as substrate after 20 mins by fluorescence assay; method in brief: as §1
T2 sequence (P05979 whole entry): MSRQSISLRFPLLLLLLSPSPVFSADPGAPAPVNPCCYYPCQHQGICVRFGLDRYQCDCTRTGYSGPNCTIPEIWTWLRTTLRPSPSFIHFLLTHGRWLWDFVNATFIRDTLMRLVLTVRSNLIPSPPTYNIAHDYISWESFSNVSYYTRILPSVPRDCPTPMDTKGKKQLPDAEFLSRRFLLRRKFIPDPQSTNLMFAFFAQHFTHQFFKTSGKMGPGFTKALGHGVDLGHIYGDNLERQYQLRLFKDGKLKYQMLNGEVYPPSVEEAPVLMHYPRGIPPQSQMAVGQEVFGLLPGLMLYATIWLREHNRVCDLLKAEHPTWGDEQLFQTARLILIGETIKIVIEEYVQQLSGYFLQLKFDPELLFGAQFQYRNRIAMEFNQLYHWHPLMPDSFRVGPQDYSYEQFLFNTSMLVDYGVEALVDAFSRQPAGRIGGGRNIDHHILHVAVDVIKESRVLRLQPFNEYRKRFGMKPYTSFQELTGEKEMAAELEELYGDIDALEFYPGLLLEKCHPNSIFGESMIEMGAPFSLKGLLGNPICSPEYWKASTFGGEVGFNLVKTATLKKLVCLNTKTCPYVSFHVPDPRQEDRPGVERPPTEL

Rattus norvegicus [10] = experiment: Antiinflammatory activity against albino rat assessed as inhibition of carrageenan-induced paw edema at 0.28 mmol/kg, po administered 30 mins prior to carrageenan challenge measured after 3 hrs relative to indomethacin; assay type: functional; parameters: scale not given: the % may be the effect or the level left
Rattus norvegicus [11] = experiment: Antiinflammatory activity against albino rat assessed as inhibition of carrageenan-induced paw edema at 0.28 mmol/kg, po administered 30 mins prior to carrageenan challenge measured after 1 hr relative to control; assay type: functional; method in brief: as §2

| SMILES | Ratio IC50 [2] | IC50 [5] | IC50 [9] | Activity (Rattus norvegicus [1]) | inhibition in vivo at 280 µmol/kg (Rattus norvegicus [3]) | inhibition in vivo at 280 µmol/kg (Rattus norvegicus [4]) | UI (Rattus norvegicus [6]) | inhibition in vivo at 280 µmol/kg (Rattus norvegicus [7]) | inhibition in vivo at 280 µmol/kg (Rattus norvegicus [8]) | Activity (Rattus norvegicus [10]) | inhibition in vivo at 280 µmol/kg (Rattus norvegicus [11]) |
| --- | --- | --- | --- | --- | --- | --- | --- | --- | --- | --- | --- |
| Cc1ccc(-c2cc(C(F)(F)F)nn2-c2ccc(S(N)(=O)=O)cc2)cc1 [CELECOXIB] | – | – | – | 100% | 69% | 50% | 0.5 | 59% | 52% | – | 44% |
| CC(=O)c1ccc(NC(=O)c2nc(-c3ccccc3)n(-c3ccc(S(N)(=O)=O)cc3)n2)cc1 | – | – | – | 106% | 73% | 68% | 0.5 | 64% | 42% | 92% | 53% |
| NC(=O)c1nc(-c2ccccc2)n(-c2ccc(S(N)(=O)=O)cc2)n1 | – | – | – | 75% | 52% | 48% | 2 | 49% | 42% | 66% | 43% |
| COC(=O)c1nc(-c2ccccc2)n(-c2ccc(S(N)(=O)=O)cc2)n1 | – | – | – | 100% | 69% | 48% | 3 | 61% | 46% | 87% | 38% |
| NS(=O)(=O)c1ccc(-n2nc(C(=O)NC3CCCCC3)nc2-c2ccccc2)cc1 | > 1520 | 0.66 µM | > 1000 µM | 94% | 65% | 43% | 0 | 53% | 42% | 82% | 20% |
| COc1ccc2c(c1)c(CC(=O)O)c(C)n2C(=O)c1ccc(Cl)cc1 [INDOMETHACIN] | – | – | – | – | 79% | 66% | 39 | 81% | 84% | 100% | 54% |
| NNC(=O)c1nc(-c2ccccc2)n(-c2ccc(S(N)(=O)=O)cc2)n1 | – | – | – | 87% | 60% | 53% | 3 | 45% | 32% | 76% | 32% |

Further lines, with some results ahead:

| Ratio IC50 [2] | IC50 [5] | IC50 [9] | SMILES | Activity (Rattus norvegicus [1]) | inhibition in vivo at 280 µmol/kg (Rattus norvegicus [3]) | inhibition in vivo at 280 µmol/kg (Rattus norvegicus [4]) | UI (Rattus norvegicus [6]) | inhibition in vivo at 280 µmol/kg (Rattus norvegicus [7]) | inhibition in vivo at 280 µmol/kg (Rattus norvegicus [8]) | Activity (Rattus norvegicus [10]) | inhibition in vivo at 280 µmol/kg (Rattus norvegicus [11]) |
| --- | --- | --- | --- | --- | --- | --- | --- | --- | --- | --- | --- |
| > 1120 | 0.89 µM | > 1000 µM | COc1ccc(NC(=O)c2nc(-c3ccccc3)n(-c3ccc(S(N)(=O)=O)cc3)n2)cc1 | 113% | 78% | 57% | 2.3 | 73% | 55% | 99% | 53% |
| > 2130 | 0.47 µM | > 1000 µM | NS(=O)(=O)c1ccc(-n2nc(C(=O)Nc3ccc(Cl)cc3)nc2-c2ccccc2)cc1 | 97% | 67% | 62% | 0.5 | 53% | 44% | 85% | 36% |
| 271 | 1.9 µM | 516 µM | Cc1ccc(NC(=O)c2nc(-c3ccccc3)n(-c3ccc(S(N)(=O)=O)cc3)n2)cc1 | 110% | 76% | 47% | 1 | 71% | 65% | 96% | 40% |
| > 588 | 1.7 µM | > 1000 µM | NS(=O)(=O)c1ccc(-n2nc(C(=O)NCc3ccccc3)nc2-c2ccccc2)cc1 | 84% | 58% | 47% | 3 | 36% | 29% | 73% | 42% |
| > 62.5 | 16 µM | > 1000 µM | CC(C)NC(=O)c1nc(-c2ccccc2)n(-c2ccc(S(N)(=O)=O)cc2)n1 | 80% | 55% | 43% | 0 | 44% | 43% | 70% | 21% |
| 266 | 1.3 µM | 346 µM | COc1ccc(NC(=O)c2nc(-c3ccccc3)n(-c3ccc(S(N)(=O)=O)cc3)n2)cc1OC | 104% | 72% | 52% | 0 | 63% | 60% | 91% | 22% |
